Laboratory results published in ChEMBL document CHEMBL1150195, “The 1990 United States-Japan seminar on bioorganic marine chemistry, meeting report” (J Nat Prod, 1991).
Values after ≈ are worked out from the molar mass of the structure shown.

What was measured:
P388 = test: In vivo antitumor activity against mouse P388 cells at 0.125 mg/kg relative to control; format: functional
Candida albicans = test: Antifungal activity against Candida albicans in presence of 50 ppm ergosterol; format: functional
Procedure, shortened: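 Candida albicans screened first by conventional agar disk diffusion. Samples active against C. albicans but not Escherichia coli were retested on agar-tryptic broth plates supplemented with ergosterol at 0–100 ppm. The assay picks out antifungal activity that depends on binding to membrane ergosterol.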

[1] = Inhibition of protein phosphatase 2A
L1210 = test: Cytotoxicity against mouse L1210 cells at 0.1 ug/ml; format: functional
HCT-116 = test: Cytotoxicity against human HCT116 cells; format: functional, cell-based
B16 = test: Cytotoxicity against mouse B16 cells; format: functional, cell-based
KB = test: Cytotoxicity against human KB cells; format: functional, cell-based
Leukemia cell = test: In vivo antitumor activity against human leukemia cells xenografted in mouse at 160 ug/kg/injection relative to control; format: functional
Melanoma cell = test: In vivo antitumor activity against human melanoma cells xenografted in mouse at 160 ug/kg//injection relative to control; format: functional

C/C=C\[C@H](C)[C@H]1O[C@@]1(C)[C@@H](O)[C@H]1COC(=O)[C@H](O)[C@@H](OC)[C@H](C)C(=O)[C@H](C)[C@@H](O)/C(C)=C/[C@H](C)C(=O)CC[C@@H](C)C1=O
T/C (P388): 190%

C[C@@H]1[C@H](O)[C@@H](C)/C=C/C=C/C=C/C=C/C=C/C=C/C=C/[C@H](O[C@@H]2O[C@H](C)[C@@H](O)[C@H](N)[C@@H]2O)C[C@@H]2O[C@](O)(C[C@@H](O)C[C@@H](O)[C@H](O)CC[C@@H](O)C[C@@H](O)CC(=O)O[C@H]1C)C[C@H](O)[C@H]2C(=O)O [AMPHOTERICIN B]
Activity (Candida albicans): 50%

COC[C@@H]([C@H](O)[C@H](O)C(=O)NCC[C@H](C)c1nc(/C=C/C[C@@H]2O[C@]3(C[C@@H](O)[C@@H]2C)O[C@H]([C@H](C[C@H](O)[C@H](C)[C@H](O)[C@H](C)/C=C(C)/C(C)=C/C=C/C(C)=C\C#N)OC)[C@H](OP(=O)(O)O)C3(C)C)co1)N(C)C [CALYCULIN A]
IC50 [1]: 0.9 nM

COC[C@@H]([C@H](O)[C@H](O)C(=O)NCC[C@H](C)c1nc(/C=C/C[C@@H]2O[C@]3(C[C@@H](O)[C@@H]2C)O[C@H]([C@H](C[C@H](O)[C@H](C)[C@H](O)[C@H](C)/C=C(C)/C(C)=C/C=C/C(C)=C/C#N)OC)[C@H](OP(=O)(O)O)C3(C)C)co1)N(C)C [CALYCULIN B]
IC50 [1]: 0.9 nM

COC[C@@H]([C@H](O)[C@H](O)C(=O)N[C@H](C)C[C@H](C)c1nc(/C=C/C[C@@H]2O[C@]3(C[C@@H](O)[C@@H]2C)O[C@H]([C@H](C[C@H](O)[C@H](C)[C@H](O)[C@H](C)/C=C(C)/C(C)=C/C=C/C(C)=C/C#N)OC)[C@H](OP(=O)(O)O)C3(C)C)co1)N(C)C [CALYCULIN D]
IC50 [1]: 0.9 nM

COC[C@@H]([C@H](O)[C@H](O)C(=O)NCC[C@H](C)c1nc(/C=C/C[C@@H]2O[C@]3(C[C@@H](O)[C@@H]2C)O[C@H]([C@H](C[C@H](O)[C@H](C)[C@H](O)[C@H](C)/C=C(C)/C(C)=C\C=C\C(C)=C/C#N)OC)[C@H](OP(=O)(O)O)C3(C)C)co1)N(C)C [CALYCULIN E]
IC50 [1]: 0.9 nM

COC[C@@H]([C@H](O)[C@H](O)C(=O)NCC[C@H](C)c1nc(/C=C/C[C@@H]2O[C@]3(C[C@@H](O)[C@@H]2C)O[C@H]([C@H](C[C@H](O)[C@H](C)[C@H](O)[C@H](C)/C=C(C)/C(C)=C\C=C\C(C)=C\C#N)OC)[C@H](OP(=O)(O)O)C3(C)C)co1)N(C)C [CALYCULIN F]
IC50 [1]: 0.9 nM

COC[C@@H]([C@H](O)[C@H](O)C(=O)N[C@H](C)C[C@H](C)c1nc(/C=C/C[C@@H]2O[C@]3(C[C@@H](O)[C@@H]2C)O[C@H]([C@H](C[C@H](O)[C@H](C)[C@H](O)[C@H](C)/C=C(C)/C(C)=C\C=C\C(C)=C/C#N)OC)[C@H](OP(=O)(O)O)C3(C)C)co1)N(C)C [CALYCULIN G]
IC50 [1]: 0.9 nM

COC[C@@H]([C@H](O)[C@H](O)C(=O)N[C@H](C)C[C@H](C)c1nc(/C=C/C[C@@H]2O[C@]3(C[C@@H](O)[C@@H]2C)O[C@H]([C@H](C[C@H](O)[C@H](C)[C@H](O)[C@H](C)/C=C(C)/C(C)=C\C=C\C(C)=C\C#N)OC)[C@H](OP(=O)(O)O)C3(C)C)co1)N(C)C [CALYCULIN H]
IC50 [1]: 0.9 nM

COC[C@@H]([C@H](O)[C@H](O)C(=O)N[C@H](C)C[C@H](C)c1nc(/C=C/C[C@@H]2O[C@]3(C[C@@H](O)[C@@H]2C)O[C@H]([C@H](C[C@H](O)[C@H](C)[C@H](O)[C@H](C)/C=C(C)/C(C)=C/C=C/C(C)=C\C#N)OC)[C@H](OP(=O)(O)O)C3(C)C)co1)N(C)C [CALYCULIN]
IC50 [1]: 0.9 nM

CC[C@H]1CCCC[C@@]2(C[C@@H]3CC[C@@H]4[C@H](C(=O)OCCCCCCCCCCCCCCCC(=O)N(CCCN)C[C@@H](O)CCN)[C@]5(CCC[C@@H](C)O5)N=C(N2)N34)O1 [CRAMBESCIDIN 800]
Activity (L1210): 98%

CC[C@H]1CCCC[C@@]2(C[C@@H]3CC[C@]4(O)[C@H](C(=O)OCCCCCCCCCCCCCCCC(=O)N(CCCN)C[C@@H](O)CCN)[C@]5(CCC[C@@H](C)O5)N=C(N2)N34)O1 [CRAMBESCIDIN 816]
Activity (L1210): 98%

CC[C@@H]1CCCC[C@]2(C[C@H]3CCC4(O)C(C(=O)OCCCCCCCCCCCCCCCCC(=O)N(CCCN)CC(O)CCN)[C@@]5(CCC[C@H](C)O5)N=C(N2)N34)O1 (stereo partly drawn) [CRAMBESCIDIN 830]
Activity (L1210): 98%

CC[C@@H]1CCCC[C@]2(C[C@H]3CCC4(O)C(C(=O)OCCCCCCCCCCCCCCCCCC(=O)N(CCCN)CC(O)CCN)[C@@]5(CCC[C@H](C)O5)N=C(N2)N34)O1 (stereo partly drawn) [CRAMBESCIDIN 844]
Activity (L1210): 98%

[H][C@]12Nc3c4cccc3[C@]13C1=C(N=C(O1)[C@H](C(C)C)NC(=O)[C@@H](NC(=O)[C@@H](O)C(C)C)Cc1ccc(c3c1)O2)c1nc(Cl)c(o1)-c1c(Cl)[nH]c2cccc-4c12 [DIAZONAMIDE A]
IC50 (HCT-116): < 0.015 µg/mL | IC50 (B16): < 0.015 µg/mL

CO/N=C/CCCCCCC[C@@H](C)CCCCCCCCCCc1cccnc1 [IKIMINE A]
IC50 (KB): 5 µg/mL (≈ 12.4 µM)

CO[C@H]1C[C@H](CC[C@H](C)[C@H](O)[C@H](C)[C@H]2OC(=O)/C=C/C(C)=C/C[C@H](O)C[C@@H]3CCC[C@H](C[C@H](OC)[C@@H](C)[C@@H](O)C[C@@H](O)[C@H](C)[C@H](O)[C@@H](C)[C@H]([C@@H](C)CC[C@H]4C[C@H](OC)C[C@H](C)O4)OC(=O)/C=C/C(C)=C/C[C@H](O)C[C@@H]4C=CC[C@H](C[C@H](OC)[C@@H](C)[C@@H](O)C[C@@H](O)[C@@H]2C)O4)O3)O[C@@H](C)C1 [ISOSWINHOLIDE A]
IC50 (KB): 1.1 µg/mL (≈ 0.79 µM)

CC[C@H](C)[C@H]1NC(=O)[C@@H](NC(=O)[C@@H](CC(C)C)N(C)C(=O)[C@@H]2CCCN2C(=O)C(C)=O)[C@@H](C)OC(=O)[C@H](Cc2ccc(OC)cc2)N(C)C(=O)[C@@H]2CCCN2C(=O)[C@H](CC(C)C)NC(=O)[C@@H](C)C(=O)[C@H](C(C)C)OC(=O)C[C@@H]1O [PLITIDEPSIN]
T/C (Leukemia cell): 210% | T/C (Melanoma cell): 218%

CO[C@@H]1C[C@@H](O)C[C@@H](O)[C@H](C)[C@@H]([C@@H](C)[C@@H](O)[C@@H](C)CC[C@H]2C[C@H](OC)C[C@H](C)O2)OC(=O)/C=C/C(C)=C/C[C@H](O)C[C@@H]2C=CC[C@H](C[C@H](OC)[C@@H](C)[C@@H](O)C[C@@H](O)[C@H](C)[C@@H]([C@@H](C)[C@@H](O)[C@@H](C)CC[C@H]3C[C@H](OC)C[C@H](C)O3)OC(=O)/C=C/C(C)=C/C[C@H](O)C[C@@H]3CCC[C@H](C1)O3)O2 [SWINHOLIDE B]
IC50 (KB): 0.04 µg/mL (≈ 0.029 µM)

CO[C@H]1C[C@H](CC[C@H](C)[C@H](O)[C@H](C)[C@H]2OC(=O)/C=C/C(C)=C/C[C@H](O)C[C@@H]3C=CC[C@@H](C[C@H](OC)[C@@H](C)[C@@H](O)C[C@@H](O)[C@H](C)[C@@H]([C@@H](C)[C@@H](O)[C@@H](C)CC[C@H]4C[C@H](OC)C[C@H](C)O4)OC(=O)/C=C/C(C)=C/C[C@H](O)C[C@@H]4C=CC[C@@H](C[C@H](OC)[C@@H](C)[C@@H](O)C[C@@H](O)[C@@H]2C)O4)O3)O[C@@H](C)C1 [Swinholide A]
IC50 (KB): 0.04 µg/mL (≈ 0.0288 µM)

CO[C@H]1C[C@H](CC[C@H](C)[C@H](O)[C@H](C)[C@H]2OC(=O)/C=C/C(C)=C/C[C@H](O)C[C@@H]3CCC[C@H](C[C@H](OC)[C@@H](C)[C@@H](O)C[C@@H](O)[C@H](C)[C@@H]([C@@H](C)[C@@H](O)[C@@H](C)CC[C@H]4C[C@H](O)C[C@H](C)O4)OC(=O)/C=C/C(C)=C/C[C@H](O)C[C@@H]4C=CC[C@H](C[C@H](OC)[C@@H](C)[C@@H](O)C[C@@H](O)[C@@H]2C)O4)O3)O[C@@H](C)C1 [swiholide C]
IC50 (KB): 0.04 µg/mL (≈ 0.029 µM)
